Consider 2 molecules from publication PMC2897717 (Journal of cerebral blood flow and metabolism : official …, 2009).

The subject of one data set is dopamine D2/D3 receptors. Nature of the data set: Multiple-injection. Format: in vivo, rhesus monkey (Macaca mulatta).
A short description of another data set: Multiple-injection. Format: in vivo, rhesus monkey (Macaca mulatta). Put shortly:
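Three labeled/unlabeled radioligand injections were given i.v. in 0.9% NaCl within a session under 3 hours, with no decay correction. The model used K1, k2, fNDkon, koff and Bmax shared across injections, with molar arterial parent plasma as input and a blood-volume term. Levenberg–Marquardt fitting was run per ROI and across regions. Cerebellum was fitted as 1CM [K1,k2] or 2CM [K1,k2,Bmax] with fNDkon and koff fixed from other regions.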

The conditions of data set [1]: baboon, MI experiments; ref Delforge et al, 1999; cited from earlier work.
Where [2] appears, read: averaged across all brain regions.

As for `C=CCN1CCC[C@H]1CNC(=O)c1cc(CCCF)cc(OC)c1OC` [^18F-fallypride, (S)-N-[(1-allyl-2-pyrrolidinyl)methyl]-5 (3-[18F]fluoropropyl) 2,3-dimethoxybenzamide], the “Estimated maximum receptor occupancy, injection 1” value in the data set with dopamine D2/D3 receptors (experiment M1a, m1 2.0 nmol) is 13%; in the data set with dopamine D2/D3 receptors (experiment M2a, m1 0.7 nmol), 12%. Further, the “Estimated maximum receptor occupancy, injection 2” value was 64% with dopamine D2/D3 receptors (experiment M1a, m2 13.1 nmol) and 77% in the data set on dopamine D2/D3 receptors (experiment M2a, m2 10.6 nmol). The “Estimated maximum receptor occupancy, injection 3” value in the data set on dopamine D2/D3 receptors (experiment M1a, m3 100 nmol) is given as 98%. Moreover, in “Multiple-injection” (setting [2]), the “K1, mean” value is given as 0.48 ± 0.15 mL/cm^3/min. Besides, the “k2, tissue-to-plasma efflux constant, mean” value in the data set “Multiple-injection” (setting [2]) was determined as 0.54 ± 0.10 min⁻¹. The “ND distribution volume (VND = K1/k2)” value in “Multiple-injection” (from mean K1 and k2) was determined as 0.9 mL/cm^3.

With `CCN1CCCC1CNC(=O)c1cc([76Br])cc(OC)c1OC` (stereo not drawn) [^76Br-FLB457], the VND in data set [1] is 0.35 mL/cm^3.
